# Measured values reported in ChEMBL document CHEMBL1131831, “A rapid method to identify exo-protease inhibitors” (Bioorg Med Chem Lett, 1999).
# Columns and labels:
# [1] = biological target: T1, Neutrophil elastase (Homo sapiens) (UniProt P08246); assay: Proteolysis rate constant (Kcat), when mixed with human leukocyte elastase (HLE)enzyme for the conversion of water-soluble compound to fluorescent oil-soluble compound
# T1 sequence (whole entry): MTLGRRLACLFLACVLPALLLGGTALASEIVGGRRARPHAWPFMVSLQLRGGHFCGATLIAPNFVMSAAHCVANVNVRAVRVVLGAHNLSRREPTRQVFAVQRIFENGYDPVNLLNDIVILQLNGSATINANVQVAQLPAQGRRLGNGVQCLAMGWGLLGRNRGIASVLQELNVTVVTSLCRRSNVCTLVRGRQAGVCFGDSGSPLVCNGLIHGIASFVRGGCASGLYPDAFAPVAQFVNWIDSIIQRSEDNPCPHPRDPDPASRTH
# Summary of the method: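 Human leukocyte elastase (1 unit = 1.2 µg; releases 1 µmol/min p-nitrophenol from N-t-BOC-L-alanine-p-nitrophenyl ester, pH 6.5, 37 °C) in 50 mM NaOAc, 100 mM NaCl, 8 mM NaN3 pH 6.0. Enzyme mixed with 12 µM substrate in buffer under a trace mineral-oil layer, shaken at 37 °C. Released fluorophore extracted into oil, diluted with n-heptane, quantified by absorbance at 424 nm against oil at 272 nm.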
# [2] = Ratio of proteolysis rate constant (Kcat) to that of proteolysis constant (Km) was determined
# Summary of the method: (§1)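 Porcine pancreatic trypsin (type IX), porcine pancreatic kallikrein, bovine spleen cathepsin B and porcine pancreatic elastase, each enzyme added to 12 µM substrate solution over mineral oil, shaken at 37 °C. Buffers: trypsin 10 mM Tris-HCl pH 7.8; kallikrein 50 mM Tris pH 9.0; cathepsin B 100 mM potassium phosphate pH 6.0; elastase 10 mM Tris-HCl pH 7.5. Released fluorophore in the oil is diluted with n-heptane and quantified at 424 nm against oil absorbance at 272 nm.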
# [3] = tested on: CN(C(=O)[C@@H](CCCCC(=N)N)NC(=O)[C@H](CCCCC(=N)N)NC(=O)OCc1ccccc1)c1ccc(C#C/C=C/c2ccc([N+](=O)[O-])c(O)c2)cc1; assay: Proteolysis constant (Km), when mixed with Cathepsin B enzyme for the conversion of water-soluble compound to fluorescent oil-soluble compound; summary of the method: as §1
# [4] = biological target: T2, Chymotrypsin-like elastase family member 2A (Sus scrofa) (UniProt P08419); assay: Proteolysis rate constant (Kcat), when mixed with elastase enzyme for the conversion of water-soluble compound to fluorescent oil-soluble compound; summary of the method: as §1
# T2 sequence (whole entry): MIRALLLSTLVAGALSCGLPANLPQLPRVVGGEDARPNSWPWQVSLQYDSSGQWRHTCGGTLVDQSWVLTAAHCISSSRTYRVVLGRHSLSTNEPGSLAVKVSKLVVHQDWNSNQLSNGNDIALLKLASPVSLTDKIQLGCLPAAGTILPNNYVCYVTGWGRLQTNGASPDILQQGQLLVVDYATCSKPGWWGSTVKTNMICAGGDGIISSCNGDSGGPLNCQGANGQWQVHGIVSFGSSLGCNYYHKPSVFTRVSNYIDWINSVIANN
Compound,k cat [1],k cat/Km [2],Km [3],k cat [4]
CC(C)C[C@H](NC(=O)[C@H](N)Cc1ccc(O)cc1)C(=O)N[C@@H](C(=O)N(C)c1ccc(C#C/C=C/c2ccc([N+](=O)[O-])c(O)c2)cc1)C(C)C,3.6 s⁻¹,225000 M⁻¹ s⁻¹,,
"Cathepsin B (Bos taurus), P07688",,,129 µM,
COCCOCCOCCOCCOC(=O)N[C@@H](C)C(=O)N[C@H](C)C(=O)N(C)c1ccc(C#C/C=C/c2ccc([N+](=O)[O-])c(O)c2)cc1,,446000 M⁻¹ s⁻¹,,145 s⁻¹
